Activity calls are given as the source filed them. The calls are words filed in the database; no cut-off is given here.
Key:
HL-60 [1] = assay: Cell cycle arrest in human HL60 cells assessed as accumulation at S phase at 1500 nM after 18 hrs by propidium iodide staining based flow cytometry (reference value: 20%); type: functional
HL-60 [2] = assay: Cell cycle arrest in human HL60 cells assessed as accumulation at G2/M phase at 1500 nM after 18 hrs by propidium iodide staining based flow cytometry (reference value: 19%); type: functional
HL-60 [3] = assay: Cell cycle arrest in human HL60 cells assessed as accumulation at G2/M phase at 300 nM after 18 hrs by propidium iodide staining based flow cytometry (reference value: 19%); type: functional
HL-60 [4] = assay: Cell cycle arrest in human HL60 cells assessed as accumulation at G1 phase at 1500 nM after 18 hrs by propidium iodide staining based flow cytometry (reference value: 62%); type: functional
HL-60 [5] = assay: Growth inhibition of human HL60 cells after 48 hrs by MTT assay; type: functional, cell-based; details: HL-60, 48 h
Method in brief: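 Human promyelocytic leukemia HL-60 cells; MTT cell proliferation read-out after 48 h incubation. IC50 derived from n = 3 replicates, reported as SEM.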

HL-60 [6] = assay: Cell cycle arrest in human HL60 cells assessed as accumulation at S phase at 300 nM after 18 hrs by propidium iodide staining based flow cytometry (reference value: 20%); type: functional
HL-60 [7] = assay: Cell cycle arrest in human HL60 cells assessed as accumulation at G1 phase at 300 nM after 18 hrs by propidium iodide staining based flow cytometry (reference value: 62%); type: functional
HL-60 [8] = assay: Cell cycle arrest in human HL60 cells assessed as accumulation at S phase at 1000 nM after 18 hrs by propidium iodide staining based flow cytometry (reference value: 20%); type: functional
HL-60 [9] = assay: Cell cycle arrest in human HL60 cells assessed as accumulation at G1 phase at 1000 nM after 18 hrs by propidium iodide staining based flow cytometry (reference value: 62%); type: functional
Sus scrofa = species: Sus scrofa; assay: Induction of porcine brain tubulin polymerization at 2.8 uM measured at 1 min interval over 100 mins by fluorescence assay
HL-60 [10] = assay: Cell cycle arrest in human HL60 cells assessed as accumulation at G2/M phase at 1000 nM after 18 hrs by propidium iodide staining based flow cytometry (reference value: 19%); type: functional
HL-60 [11] = assay: Cell cycle arrest in human HL60 cells assessed as accumulation at G1 phase at 100 nM after 18 hrs by propidium iodide staining based flow cytometry (reference value: 62%); type: functional
HL-60 [12] = assay: Cell cycle arrest in human HL60 cells assessed as accumulation at S phase at 500 nM after 18 hrs by propidium iodide staining based flow cytometry (reference value: 20%); type: functional
HL-60 [13] = assay: Cell cycle arrest in human HL60 cells assessed as accumulation at G1 phase at 500 nM after 18 hrs by propidium iodide staining based flow cytometry (reference value: 62%); type: functional
HL-60 [14] = assay: Cell cycle arrest in human HL60 cells assessed as accumulation at G2/M phase at 500 nM after 18 hrs by propidium iodide staining based flow cytometry (reference value: 19%); type: functional
HL-60 [15] = assay: Cell cycle arrest in human HL60 cells assessed as accumulation at G2/M phase at 100 nM after 18 hrs by propidium iodide staining based flow cytometry (reference value: 19%); type: functional
HL-60 [16] = assay: Cell cycle arrest in human HL60 cells assessed as accumulation at S phase at 100 nM after 18 hrs by propidium iodide staining based flow cytometry (reference value: 20%); type: functional

SMILES | Activity (HL-60 [1]) | Activity (HL-60 [2]) | Activity (HL-60 [3]) | Activity (HL-60 [4]) | IC50 (HL-60 [5]) | Activity (HL-60 [6]) | Activity (HL-60 [7]) | Activity (HL-60 [8]) | Activity (HL-60 [9]) | induction (Sus scrofa) | Activity (HL-60 [10]) | Activity (HL-60 [11]) | Activity (HL-60 [12]) | Activity (HL-60 [13]) | Activity (HL-60 [14]) | Activity (HL-60 [15]) | Activity (HL-60 [16])
CC[C@H](/C=C(/C)[C@@H]1C[C@@H](OC)C[C@H](O)[C@@H](C)[C@@]2(O)O[C@@H](C[C@@H](OC)[C@H](O)C(=O)O1)C[C@@H](OC)[C@H]2O)CO | 23% | 49% | 39% | 29% | 90 nM | 22% | 38% | – | – | – | – | – | – | – | – | – | –
CC(=O)O[C@H]1C(=O)[C@@]2(C)[C@H]([C@H](OC(=O)c3ccccc3)[C@]3(O)C[C@H](OC(=O)[C@H](O)[C@@H](NC(=O)c4ccccc4)c4ccccc4)C(C)=C1C3(C)C)[C@]1(OC(C)=O)CO[C@@H]1C[C@@H]2O [PACLITAXEL] | – | – | – | – | – | – | – | 19% | 28% | Active | 53% | – | – | – | – | – | –
CC[C@H](/C=C(/C)[C@@H]1C[C@@H](OC)C[C@H](O)C(C)(C)[C@@]2(O)O[C@@H](C[C@@H](OC)[C@H](O)C(=O)O1)C[C@@H](OC)[C@H]2O)CO | – | – | – | – | 19 nM | – | – | – | – | Active | – | 27% | 23% | 30% | 47% | 50% | 23%

Source: ChEMBL document CHEMBL4196187, “Peloruside E (22-Norpeloruside A), a Pelorusane Macrolide from the New Zealand Marine Sponge Mycale hentscheli, Retains Microtubule-Stabilizing Properties” (J Nat Prod, 2018)
